Experimental data pooled from the literature.
Target: Platelet-derived growth factor receptor beta (PDGFRB, Homo sapiens, UniProt P09619)

COc1ccc2c(c1)O[C@@H](c1ccc(OC)c(OC)c1)C[C@H]2NC(=O)C1(c2ccc3c(c2)OC(F)(F)O3)CC1 gave a remaining binding of 100% (cell-free assay, competition with immobilised ligand; 1 µM).
COc1cnc(Nc2cccc(S(N)(=O)=O)c2)nc1N1CCN(c2ccccc2)C(=O)C1 has a remaining binding of 94% (binding, competition with immobilised ligand; 1 µM).
N[C@@H]1CCN(c2nccc(-c3cnn4ncccc34)n2)C1 gave a remaining binding of 100% (binding; 1 µM).
The remaining binding of CCC(=N\O)/C(C)=C/c1ccc(F)cc1 is reported as 100% (cell-free assay, competition with immobilised ligand; 1 µM).
The remaining binding of C[C@@H]1CCN(c2nccc(-c3cnn4ncccc34)n2)C1 is reported as 100% (binding; 1 µM).
The remaining binding of N#CC1(c2ccccn2)CCN(Cc2cc(C(=O)N3CCCC3)c(=O)n3ccccc23)CC1 is reported as 86% (cell-free assay, competition with immobilised ligand; 1 µM).
For C=CC(=O)N1CCC(C(=O)NCC(=O)N2CCN(c3nc(-c4cnc(N)nc4C(F)F)nc(N4CCOCC4)n3)CC2)CC1, the remaining binding was 100% (binding, competition with immobilised ligand; 1 µM).
For CN(C)c1nccc(-c2cnn3ncccc23)n1, the remaining binding was 100% (binding; 1 µM).
FC(F)(F)c1ccc2c(c1)nc(-c1cccnc1)n2C1CC1 has a remaining binding of 100% (cell-free assay, competition with immobilised ligand; 1 µM).
For O=C(c1ccc(Nc2ncc(Cl)c(-c3ccc(Cl)s3)n2)cc1)N1CCC(N2CCCC2)CC1, the remaining binding was 0% (binding, competition with immobilised ligand; 1 µM).
CC1CCCN1c1nccc(-c2cnn3ncccc23)n1 (stereo not shown) gave a remaining binding of 100% (binding; 1 µM).
With N#Cc1ccccc1CSc1nnc2c(n1)[nH]c1ccccc12 the remaining binding was 91% (binding, competition with immobilised ligand; 10 µM).
CCN(CC)CCCCNc1ncc2cc(-c3cc(OC)cc(OC)c3)c(NC(=O)NC(C)(C)C)nc2n1 has a remaining binding of 38% (cell-free assay, competition with immobilised ligand; 1 µM).
O=C(Nc1cnc(Oc2ccc(F)cc2)nc1)N1CCc2ncccc2[C@@H]1c1ccc(F)cc1 gave a remaining binding of 100% (cell-free assay, competition with immobilised ligand; 1 µM).
For CN(C)c1ncc(F)c(-c2cnn3ncccc23)n1, the remaining binding was 100% (binding; 1 µM).
Cc1nccc(COC(=O)N2C[C@@H]3[C@@H](CNC(=O)c4ccc5[nH]nnc5c4)[C@@H]3C2)n1 has a remaining binding of 84% (cell-free assay, competition with immobilised ligand; 1 µM).
O=C(c1ccc(Nc2nccc(-c3cc4ccccc4s3)n2)cc1)N1CCC(N2CCCC2)CC1 has a remaining binding of 11% (binding, competition with immobilised ligand; 1 µM).
c1cnn2ncc(-c3ccnc(N4CCC45COC5)n3)c2c1 gave a remaining binding of 78% (binding; 1 µM).
CNC(=O)Nc1ccc2c(c1)[C@@]1(CC2)OC(=O)N(CC(=O)N(Cc2ccc(F)cc2)[C@@H](C)C(F)(F)F)C1=O gave a remaining binding of 87% (cell-free assay, competition with immobilised ligand; 1 µM).
CCN1CCN(Cc2ccc(C(=O)Nc3ccc(C)c(Oc4ccc5c(c4)CC(=O)N5)c3)cc2C(F)(F)F)CC1 gave a remaining binding of 0.85% (binding, competition with immobilised ligand; 1 µM).
O=C(NCC1CCOCC1)c1n[nH]cc1NC(=O)c1c(F)cccc1F gave a remaining binding of 99% (binding, competition with immobilised ligand; 1 µM).
With C[C@@H]1CN(c2ccc3ncc(-c4ccc5[nH]nc(C6CC6)c5c4)n3n2)C[C@H](C)O1 the remaining binding was 12% (binding, competition with immobilised ligand; 0.5 µM).
CC(=O)N1CCC(c2ccc(C(=O)NC(=N)N)cc2C(F)(F)F)CC1 has a remaining binding of 100% (cell-free assay, competition with immobilised ligand; 1 µM).
For CNC(=O)[C@@H]1CC[C@@H](n2c(-c3ccc4cnccc4c3)nc3ccc(C(=O)NCc4cccc(C(N)=O)c4)cc32)C1, the remaining binding was 100% (binding, competition with immobilised ligand; 1 µM).
The remaining binding of O=C(NCCCN1CCOCC1)c1ccc(Nc2ncc(Cl)c(-c3ccc(Cl)s3)n2)cc1 is reported as 0.05% (binding, competition with immobilised ligand; 1 µM).
